Assay results from different studies.
Lines come from different studies, so protocols differ.
Target: Myosin light chain kinase, smooth muscle (MYLK, Homo sapiens, UniProt Q15746)

For `Nc1ncc(-c2nc(N3CCOCC3)nc(N3CCOCC3)n2)c(C(F)F)n1`, the remaining binding was 78% (binding; competition with immobilised ligand; 10 µM).
With `O=c1[nH]c2ccccc2n1C1CCN(Cc2ccc(-c3[nH]c4cc5ncnc5cc4nc3-c3ccccc3)cc2)CC1` the remaining signal was 104% (cell-free assay; 0.5 µM).
With `Cn1cc(-c2cccc(N3CCc4c(sc5c4CC(C)(C)C5)C3=O)c2CO)cc(Nc2ccncn2)c1=O` the inhibition was -4% (enzyme activity; inhibitor; 1 µM).
`Cc1nn(C)cc1-c1nc2c(N3CCN(Cc4ccc(Cl)cc4)CC3)c(Cl)cnc2[nH]1` has a remaining binding of 89% (binding; competition with immobilised ligand; 1 µM).
For `Cn1cncc1[C@](O)(COc1ccc(C#N)cc1-c1ccc(OC(F)(F)F)cc1)c1ccc(C#N)cc1`, the remaining binding was 88% (cell-free assay; competition with immobilised ligand; 1 µM).
With `C#Cc1n[nH]c2c(-c3cn([C@@H](C)c4ccccn4)c(=O)[nH]c3=O)cc(F)cc12` the inhibition was 1.4% (enzyme activity; inhibitor; 0.1 µM).
For `COc1ncccc1-c1cnn2ccc(N3CCN(C(=O)OC(C)C)CC3)nc12`, the remaining binding was 85% (binding; competition with immobilised ligand; 1 µM).
With `C#Cc1n[nH]c2c(-c3cn([C@@H](C)c4ccccc4)c(=O)[nH]c3=O)cc(F)cc12` the inhibition was -0.2% (enzyme activity; inhibitor; 0.1 µM).
`CC(C)(C)c1cc(C=C(C#N)C#N)cc(Br)c1O` gave a remaining activity of 90.6% (enzyme activity; inhibitor; 0.5 µM).
